APJ antag – APJ receptor antagonism; P35414; CHO-K1 APJ beta-arrestin complementation, luminescence; inhibition, % at 20 µM; 330,000 tested, 0.32% active; AID 2521;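 active = inhibition above about 40% at 20 µM, limit read from the data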;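 also: cells challenged with 10 nM apelin-13 agonist together with compound; plate controls were apelin-13 plus DMSO wells for no effect and DMSO wells lacking apelin-13 for full effect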
EBI2 block – antagonists of human EBI2 receptor; EBI2 beta-arrestin recruitment, luminescence, 7a,25-OHC stimulated; inhibition, % at 5 µM; 360,000 tested, 0.81% active; AID 651636; in the data active = inhibition above about 38%;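 also: enzyme fragment complementation signal reports receptor beta-arrestin coupling in cells; 0% = agonist plus DMSO wells and 100% = wells without agonist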
HTR2A ag – mouse HTR2A agonism via beta-arrestin recruitment | P35363 | 360,000 tested, 0.66% active | activation, % at 7.6 µM | AID 624169 | CHO-K1 mHTR2A beta-arrestin complementation, luminescence; percent of 30 µM serotonin response;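 active = activation above a run cutoff, the mean activation of all tested compounds plus 3 SD, cut at about 14% in these data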;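 also: 0% = plate median of compound wells and 100% = 30 µM serotonin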
CXCR6 block – inhibitors of human CXCR6 receptor | O00574 | AID 602244 | CHO-K1 PathHunter CXCR6 beta-arrestin, luminescence | 360,000 tested, 0.36% active | inhibition, % at 20 µM; in the data active = inhibition above about 34%, passing the limit was not always enough;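 also: antagonist mode with CXCL16 agonist at 10 nM final; 0% = 10 nM CXCL16 with DMSO and 100% = unstimulated wells without agonist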
APJ agonist – activates the human apelin receptor APJ; AID 2520; P35414; CHO-K1 APJ PathHunter beta-arrestin, luminescence; 0% DMSO wells, 100% apelin; 330,000 tested, 0.11% active; activation, % at 20 µM;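 active = activation more than six SD over the plate average, tested at 20 µM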;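 also: 0% = DMSO alone and 100% = apelin-13 at 10 nM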
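Assay system – PathHunter CHO-K1 APJ (AGTRL-1) beta-arrestin reporter cells · Compound – one dose, 20 µM compound, 1% DMSO · Timing – compound 90 min 25 °C, reagent 1 h · Measured by – luminescence from split beta-galactosidase complementation, Galacton Star/Emerald II substrate · Measure – beta-arrestin recruitment to APJ as agonist activity, luminescent signal · Benchmarks – DMSO vs Apelin-13 10 nM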
CCR6 antagonist – CCR6 (human) receptor antagonism. CHO-K1 CCR6 PathHunter beta-arrestin, luminescence, CCL20-stimulated. inhibition, % at 20 µM. 340,000 tested, 0.49% active. AID 493098;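 active = compounds whose inhibition of the agonist-driven luminescence signal at 20 µM reaches about 50%, limit read from the data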;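 also: cells stimulated with CCL20 at 14 nM final; plate controls were DMSO with CCL20 for no effect and DMSO without agonist for full effect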
OPRM1 ag – activates human mu opioid receptor in HTR2A counterscreen; AID 624380; shares compounds with HTR2A ag; U2OS OPRM1 beta-arrestin PathHunter, luminescence; DMSO 0%, DAMGO 9.3 µM 100%; activation, % at 9.3 µM; 2,300 tested, 5.3% active;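 active = mean activation above the mean of DMSO-only wells plus 3 SD, cut at about 0.5% in these data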
Target sequence (P35372 whole entry, looked up): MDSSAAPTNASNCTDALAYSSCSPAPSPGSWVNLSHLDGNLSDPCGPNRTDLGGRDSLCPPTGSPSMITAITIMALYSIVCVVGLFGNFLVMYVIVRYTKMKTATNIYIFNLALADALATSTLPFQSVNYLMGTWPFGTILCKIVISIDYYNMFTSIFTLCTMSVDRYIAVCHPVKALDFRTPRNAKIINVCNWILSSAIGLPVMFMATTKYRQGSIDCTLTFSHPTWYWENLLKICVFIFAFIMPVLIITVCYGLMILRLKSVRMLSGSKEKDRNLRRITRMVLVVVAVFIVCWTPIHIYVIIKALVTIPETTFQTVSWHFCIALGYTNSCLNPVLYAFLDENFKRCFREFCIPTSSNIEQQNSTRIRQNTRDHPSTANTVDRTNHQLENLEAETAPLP
HTR2A ag conf – mouse HTR2A agonism confirmed. CHO-K1 PathHunter beta-arrestin recruitment, luminescence; DMSO 0%, 30 µM serotonin 100%. AID 624381. activation, % at 7.6 µM. 2,300 tested, 19% active. shares compounds with HTR2A ag;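 active = mean activation across triplicates above the hit threshold derived in the original primary screen, cut at about 15% in these data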
Numbers without * were called inactive; / = not tested or not shown. Shown are actives, neighbours in structure and some others; about 2.1% of the full set was active somewhere.

SMILES	APJ antag	EBI2 block	HTR2A ag	CXCR6 block	APJ agonist	CCR6 antagonist	OPRM1 ag	HTR2A ag conf
COc1cccc(-c2n[nH]nc2C2=CC(=O)C[C@H](c3ccc(F)cc3)C2)c1	/	9	22*	-3	/	/	0	0
CC(=O)Nc1cccc(NC(=O)c2cccc(-c3ccc(O)cc3)c2)c1	-13	5	-7	-12	1	-7	/	/
O=C1C=C(c2ccc(Cl)nc2)C[C@@H](c2ccc3c(c2)OCO3)C1	4	8	10	2	-3	6	/	/
COc1cccc(/C=N/n2c(N)c(S(=O)(=O)c3cccs3)c3nc4ccccc4nc32)c1	-6	5	0	1	-4	7	/	/
Cc1ccc(NC(=O)CCC(=O)OCC(=O)c2ccc(Oc3ccc([N+](=O)[O-])cc3)cc2)cc1	12	6	-2	6	-3	7	/	/
Cc1ccc(S(=O)(=O)NCC(=O)N2CCCCC2)cc1	11	-4	14*	-2	-4	6	-1	-3
CCCCNc1c(-c2cc3ccccc3o2)nc2nc(C)cc(C)n12	/	0	18*	6	/	/	0.8*	5
CC(C)(C)OC(=O)NCCCCCc1nnc(SCc2c(F)cccc2Cl)o1	-32	5	-3	8	0	16	/	/
COc1ccccc1N1CCN(C(=O)c2oc3ccc(F)cc3c2C)CC1	-17	27	-1	-6	-1	11	/	/
CCc1nn(CC(=O)N2CCN(CC)CC2)c(=O)c2cc3sccc3n12	-5	-8	0	2	-2	9	/	/
CC1CCN(c2c(NCC3CCC(C(=O)NCc4ccccc4Cl)CC3)c(=O)c2=O)CC1 (stereo unspecified)	14	9	19*	-9	-4	-8	0	-4
CN(c1ccccc1)S(=O)(=O)c1ccc(NC(=O)c2ccccc2)cc1	-16	-9	-1	-3	0	17	/	/
CCC(C)(C)NC(=O)CN(C(=O)c1csnn1)c1ccccc1-c1ccccc1	18	0	16*	0	0	-4	-1	-4
Cc1c(N2C(=O)/C(=C\c3ccccc3O)SC2=S)c(=O)n(-c2ccccc2)n1C	3	3	6	26	-1	18	/	/
CC1CN(C(=O)CS(=O)(=O)Cc2ccc(Cl)cc2)CC(C)O1 (stereo unspecified)	4	-3	15*	3	-5	1	-1	1
N#C/C(=C\c1ccc(O)c([N+](=O)[O-])c1)c1nc2ccccc2s1	/	9	9	34	/	46	/	/
O=C(Nc1oc2ccccc2c(=O)c1-c1ccc2c(c1)OCO2)c1ccco1	/	-5	14*	1	/	/	-1	-4
CCCN(CC(=O)Nc1ccc(C(N)=O)cc1)CC(=O)Nc1cc(Cl)ccc1Cl	-32	-4	3	-3	0	9	/	/
NC(=O)Cn1nc(C(F)(F)F)c2c1CCCC2	-4	-4	40*	-5	-3	-1	0	-3
CC(NC(=O)c1nn(C)c(=O)c2ccccc12)c1ccc(F)cc1 (stereo unspecified)	17	1	15*	-8	-1	-5	0	-3
N=C1C(c2ccccc2)=C(O)CN1c1cccc(S(=O)(=O)N2CCCCC2)c1	3	7	0	2	-2	11	/	/
COc1cc(OC)cc(C(=O)NNC(=O)c2ccc(S(=O)(=O)N3CC(C)OC(C)C3)cc2)c1 (stereo unspecified)	3	-7	-3	4	-2	8	/	/
COc1ccc(F)cc1C(=O)C1CCCN(Cc2ccc3c(c2)OCCO3)C1 (stereo unspecified)	-5	4	26*	1	-3	10	2.8*	28*
C#CCN1C=CC(=O)[C@@H](OC(=O)Nc2ccc(OC)cc2)[C@H]1c1ccccc1Br	/	-11	-3	0	/	1	/	/
Cc1ccc(C)c(NCC(=O)NNC(=S)Nc2ccccc2)c1	3	-2	2	-5	-5	16	/	/
SMILES	APJ antag	EBI2 block	HTR2A ag	CXCR6 block	APJ agonist	CCR6 antagonist	OPRM1 ag	HTR2A ag conf
Fc1ccc(COc2ccc(Br)cc2CNCc2ccncc2)cc1	1	14	-6	0	0	2	/	/
CCOC(=O)NC(=O)COC(=O)CNC(=O)c1cccc(OC)c1	11	-4	20*	-1	1	2	-1	-3
Cc1nc2ncnn2c(C)c1CCC(=O)NCCCN1CCN(c2cccc(Cl)c2)CC1	-2	1	24*	-3	0	-11	0.9*	80*
c1ccc(-c2nccc(-c3ccco3)n2)nc1	3	1	5	1	-1	1	/	/
O=C1Nc2ccccc2/C1=C/c1ccc([N+](=O)[O-])cc1	-39	20	28*	3	-2	0	1.0*	-1
CN=c1scc(-c2cccs2)n1/N=C/c1ccc(O)c(O)c1O	-5	11	2	4	2	10	/	/
CC1(C)CC(=O)C(C(=O)c2ccccc2)C(=O)C1	12	0	19*	-2	1	4	0	-1
CC1CC(=O)C2=C(C1)Nc1ccccc1N=C2 (stereo unspecified)	21	-2	-1	-9	-2	4	/	/
CC(C)(C)NC(=O)C(c1cc2ccccc2o1)n1c(=O)c(-c2cc3ccccc3[nH]2)nc2ccccc21 (stereo unspecified)	/	1	31*	/	/	/	0	2
Cc1nc2c(cc1NC(=O)C(C)(C)C)nc(C)n2Cc1ccccc1	14	0	20*	-3	-2	12	0	-4
COC(=O)c1ccc(N2CCN(C)CC2)c(NC(=O)c2cccnc2)c1	-12	-7	1	-5	1	-2	/	/
COc1ccc(NC(=O)CSc2ccccn2)cc1OC	2	-4	3	-2	0	-10	/	/
C=CCN=c1scc(-c2ccco2)n1/N=C/c1ccc(O)c(O)c1O	-49	3	16*	-3	-1	14	1.9*	129*
CC1Cc2ccccc2N1C(=O)/C=C/c1cccc(F)c1 (stereo unspecified)	-5	8	0	8	-2	16	/	/
Cc1cc(-c2onc(C)c2C(=O)Oc2ccc(Cl)cc2)no1	21	5	19*	2	-8	11	0	-4
CN(c1ccccc1)S(=O)(=O)c1ccc(C(=O)NCc2ccc(F)cc2)cc1	-4	14	4	3	-4	19	/	/
Cc1c(C2(O)CCCCC2)[nH]c2cc(C(F)(F)F)ccc12	-20	-33	19*	-17	4	23	1.0*	-1
O=C(Nc1ccc(N2CCOCC2)cc1)C1CC1	-11	-7	0	-7	-3	-13	/	/
O=C(Nc1ccc2oc(-c3cccnc3)nc2c1)c1ccco1	-13	-1	15*	-3	-2	-6	-1	-3
